Test results: ChEMBL document CHEMBL1130124, “Synthesis and opioid activity of [D-Pro10]dynorphin A-(1-11) analogues with N-terminal alkyl substitution” (J Med Chem, 1997)
pIC50, pKi: −log10 of the molar value.

Key:
Cavia porcellus [1] = species: Cavia porcellus; assay: The opioid activity by guinea pig ileum assay; format: functional
Outline: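 Guinea pig ileum twitch assay with cumulative peptide additions to the bath. IC50 values are means from three to six replicates using tissues from different animals.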

Cavia porcellus [2] = species: Cavia porcellus; assay: Opioid antagonist activity in guinea pig ileum assay; format: functional; details: read-out: pA2 (converted)
Outline: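 Guinea pig ileum antagonism: tissue incubated 10 min with peptide (10 μM where stated), then given […]. Shift measured relative to the agonist IC50 obtained without test peptide.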

[3] = biological target: T1, Kappa-type opioid receptor (Cavia porcellus, UniProt P41144); assay: Affinity against Opioid receptor kappa 2 was determined by measuring the inhibition of [3H]bremazocine binding to guinea pig cerebellar membranes; design: species or system Cerebellum, Membrane
T1 sequence (P41144 whole entry): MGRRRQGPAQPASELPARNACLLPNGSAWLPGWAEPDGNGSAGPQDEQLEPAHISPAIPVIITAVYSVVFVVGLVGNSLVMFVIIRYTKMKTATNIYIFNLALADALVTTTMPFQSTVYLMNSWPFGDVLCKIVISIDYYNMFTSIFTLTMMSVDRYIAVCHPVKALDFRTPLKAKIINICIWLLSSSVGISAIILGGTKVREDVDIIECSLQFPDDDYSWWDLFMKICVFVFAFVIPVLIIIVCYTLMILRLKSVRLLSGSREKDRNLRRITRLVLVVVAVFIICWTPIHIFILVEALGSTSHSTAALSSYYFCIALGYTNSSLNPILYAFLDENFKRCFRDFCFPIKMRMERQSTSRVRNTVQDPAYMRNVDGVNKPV

[4] = biological target: Delta-type opioid receptor (Rattus norvegicus, UniProt P33533); assay: Affinity against Opioid receptor delta 1 was determined by measuring the inhibition of [3H]DPDPE binding to rat forebrain membranes; format: cell membranes, Membrane
Sequence of Delta-type opioid receptor (P33533 whole entry): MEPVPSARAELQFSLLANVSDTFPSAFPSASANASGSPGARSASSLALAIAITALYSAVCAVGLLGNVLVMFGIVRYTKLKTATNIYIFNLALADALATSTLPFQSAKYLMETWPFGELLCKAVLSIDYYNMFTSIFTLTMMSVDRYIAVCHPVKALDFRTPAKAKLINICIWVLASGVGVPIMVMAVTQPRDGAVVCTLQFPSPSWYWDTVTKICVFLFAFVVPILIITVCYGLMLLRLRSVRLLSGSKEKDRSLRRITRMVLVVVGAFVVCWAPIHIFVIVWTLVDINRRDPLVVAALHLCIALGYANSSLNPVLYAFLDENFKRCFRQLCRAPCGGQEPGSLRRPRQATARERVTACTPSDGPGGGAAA
Outline: (§1)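 Rat forebrain membranes in 50 mM Tris pH 7.7, incubated 5 h at 4 °C. Final 10 μM bestatin, 30 μM captopril and 50 μM L-leucyl-L-leucine. Nonspecific binding defined with 10 μM levorphanol ([3H]DAMGO) or 10 μM unlabeled DPDPE ([3H]DPDPE). Competition curves fitted by nonlinear regression. Ratios use the lowest Ki as denominator.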

[5] = biological target: T1, Kappa-type opioid receptor; assay: Affinity against Opioid receptor kappa 3 was determined by measuring the inhibition of [3H]NalBzoH binding to […]
Mu-type opioid receptor = Mu-type opioid receptor (Rattus norvegicus, UniProt P33535); assay: Affinity against Opioid receptor mu 1 was determined by measuring the inhibition of [3H]DAMGO binding to rat forebrain membranes; format: cell membranes, Membrane; outline: as §1
Sequence of Mu-type opioid receptor (P33535 whole entry): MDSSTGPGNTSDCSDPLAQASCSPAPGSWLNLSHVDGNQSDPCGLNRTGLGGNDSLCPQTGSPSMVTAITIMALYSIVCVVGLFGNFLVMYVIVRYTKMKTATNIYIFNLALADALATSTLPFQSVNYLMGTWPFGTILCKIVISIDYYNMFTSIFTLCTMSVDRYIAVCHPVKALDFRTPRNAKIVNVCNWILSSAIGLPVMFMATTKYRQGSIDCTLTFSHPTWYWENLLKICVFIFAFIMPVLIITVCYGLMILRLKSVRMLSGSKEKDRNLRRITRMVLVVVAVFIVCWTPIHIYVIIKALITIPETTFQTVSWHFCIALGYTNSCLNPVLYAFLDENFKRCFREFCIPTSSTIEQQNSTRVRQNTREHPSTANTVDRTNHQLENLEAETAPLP

[6] = biological target: T1, Kappa-type opioid receptor; assay: Binding affinity towards Opioid receptor kappa 1 using [3H]diprenorphine as radioligand in guinea pig cerebellar membrane in absence of 120 mM NaCl + 50 uM Gpp(NH)p; format: cell membranes, Cerebellum
Outline: (§2)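 Guinea pig cerebellar membranes prepared in 50 mM Tris pH 7.4. [3H]diprenorphine at 0.3 nM final, 60 min at 25 °C, with 10 μM bestatin, 1 mM Leu-Leu and 100 nM DAMGO. Run without or with 120 mM NaCl plus 50 μM Gpp(NH)p. Nonspecific binding with 1 μM Dyn A-(1–13)NH2. Filtration over polyethyleneimine-soaked filters; shift expressed as IC50(+)/IC50(–).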

[7] = biological target: T1, Kappa-type opioid receptor; assay: Binding affinity towards Opioid receptor kappa 1 using [3H]diprenorphine as radioligand in guinea pig cerebellar membrane in presence of 120 mM NaCl + 50 uM Gpp(NH)p; format: cell membranes, Cerebellum; outline: as §2
[8] = biological target: T1, Kappa-type opioid receptor; assay: Affinity against Opioid receptor kappa 1 was determined by measuring the inhibition of [3H]U-69593 binding to guinea pig […]
[9] = biological target: T1, Kappa-type opioid receptor; assay: Affinity against Opioid receptor kappa 1 was determined by measuring the inhibition of [3H]bremazocine binding to guinea pig cerebellar membranes
Outline: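 Guinea pig cerebellar membranes with [3H]bremazocine in 20 mM HEPES pH 7.4, 3 h at 4 °C. 100 nM DAMGO and 100 nM bestatin present; nonspecific binding with 10 μM Dyn A-(1–13)NH2. Competition curves fitted by nonlinear regression. Selectivity ratios use the lowest Ki as denominator.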

[10] = IC50 ratio measured as the IC50(presence of 50 uM of Gpp(NH)p)/IC50 (absence of 50 uM of Gpp(NH)p).; outline: as §2
[11] = biological target: T2, Opioid receptors; mu/kappa/delta (Homo sapiens) (UniProt P41145+P41143+P35372); assay: Ki ratio is measured as the Ki values of kappa/mu/delta receptors; 1/21/880; format: protein assay
T2 sequence (P35372 whole entry, looked up): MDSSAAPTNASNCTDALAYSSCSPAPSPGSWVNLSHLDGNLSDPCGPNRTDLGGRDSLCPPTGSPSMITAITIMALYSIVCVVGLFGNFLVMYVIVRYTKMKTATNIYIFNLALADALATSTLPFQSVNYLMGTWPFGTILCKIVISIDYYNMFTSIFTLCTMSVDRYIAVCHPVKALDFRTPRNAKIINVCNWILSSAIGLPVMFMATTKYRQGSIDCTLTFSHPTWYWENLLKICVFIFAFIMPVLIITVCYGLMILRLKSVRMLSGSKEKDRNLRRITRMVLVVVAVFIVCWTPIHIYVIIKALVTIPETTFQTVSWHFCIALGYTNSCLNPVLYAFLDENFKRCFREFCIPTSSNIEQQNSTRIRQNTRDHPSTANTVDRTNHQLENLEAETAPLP
T2 sequence (P41143 whole entry, looked up): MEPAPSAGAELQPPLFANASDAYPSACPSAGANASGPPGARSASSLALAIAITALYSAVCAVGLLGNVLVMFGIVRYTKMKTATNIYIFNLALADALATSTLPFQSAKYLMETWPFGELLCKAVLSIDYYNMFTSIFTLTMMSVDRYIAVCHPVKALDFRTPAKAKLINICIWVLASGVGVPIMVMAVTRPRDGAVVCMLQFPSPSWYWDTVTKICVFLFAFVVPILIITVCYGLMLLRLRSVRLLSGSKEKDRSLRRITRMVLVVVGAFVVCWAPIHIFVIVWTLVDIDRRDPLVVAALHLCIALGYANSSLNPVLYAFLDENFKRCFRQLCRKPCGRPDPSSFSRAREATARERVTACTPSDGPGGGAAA
T2 sequence (P41145 whole entry, looked up): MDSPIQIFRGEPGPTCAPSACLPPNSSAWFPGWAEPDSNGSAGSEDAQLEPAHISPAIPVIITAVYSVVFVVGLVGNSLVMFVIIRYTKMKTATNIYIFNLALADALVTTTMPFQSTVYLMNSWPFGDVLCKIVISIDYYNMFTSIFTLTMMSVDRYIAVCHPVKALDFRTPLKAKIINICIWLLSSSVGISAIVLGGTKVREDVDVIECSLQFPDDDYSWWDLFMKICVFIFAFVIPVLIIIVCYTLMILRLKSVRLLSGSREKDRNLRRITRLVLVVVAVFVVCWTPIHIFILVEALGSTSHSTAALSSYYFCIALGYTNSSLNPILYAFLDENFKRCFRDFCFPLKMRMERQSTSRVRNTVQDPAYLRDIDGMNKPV
Outline: as §1, with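 “regression. IC50 converted to Ki by Cheng–Prusoff with KD 0.314 nM (DAMGO) and 7.63 nM (DPDPE).” for “regression.”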

[12] = biological target: Kappa-type opioid receptor (Homo sapiens) (UniProt P41145); assay: Ki ratio is measured as the Ki values of kappa-1/kappa.2/kappa.3 receptors; 1/150/17
Sequence of Kappa-type opioid receptor (Homo sapiens) (P41145 whole entry): as the sequence (P41145 whole entry, looked up) above
Outline: (§3)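 Hartley guinea pig whole-brain homogenate in 50 mM Tris-HCl pH 7.7 (6.67 mg wet tissue/mL; 5 mM EDTA for NalBzoH). Radioligands ~1 nM: [3H]U69,593 (κ1); [3H]bremazocine plus 100 nM DAMGO, DSLET and U69,593 (κ2); [3H]NalBzoH plus 100 nM U69,593 (κ3). Test peptide 10⁻⁵–10⁻¹¹ M, 1 h at 25 °C, with bacitracin/bestatin/thiorphan. Nonspecific binding: 1 μM U69,593, 10 μM bremazocine or NalBzoH. Filtration; Ki via Cheng–Prusoff.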

[13] = biological target: T2, Opioid receptors; mu/kappa/delta (Homo sapiens); assay: Ki ratio is measured as the Ki values of kappa/mu/delta receptors; 1/480/27900; format: protein assay
Outline: as §1, with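 “regression. IC50 converted to Ki by Cheng–Prusoff with KD 0.314 nM (DAMGO) and 7.63 nM (DPDPE).” for “regression.”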

[14] = biological target: T2, Opioid receptors; mu/kappa/delta (Homo sapiens); assay: Ki ratio is measured as the Ki values of kappa/mu/delta receptors; 1/8.8/41; format: protein assay
Outline: as §1, with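 “regression. IC50 converted to Ki by Cheng–Prusoff with KD 0.314 nM (DAMGO) and 7.63 nM (DPDPE).” for “regression.”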

[15] = biological target: Kappa-type opioid receptor (Homo sapiens) (UniProt P41145); assay: Ki ratio is measured as the Ki values of kappa-1/kappa.2/kappa.3 receptors; 1/233/5.3; outline: as §3

CC[C@H](C)[C@H](NC(=O)[C@H](CCCN=C(N)N)NC(=O)[C@H](CCCN=C(N)N)NC(=O)[C@H](CC(C)C)NC(=O)[C@H](Cc1ccccc1)NC(=O)CNC(=O)CNC(=O)[C@H](Cc1ccc(O)cc1)N(CC1CC1)CC1CC1)C(=O)N[C@@H](CCCN=C(N)N)C(=O)N1CCCC1C(=O)N[C@@H](CCCCN)C(=O)O (stereo in doubt)
pIC50 (Cavia porcellus [1]): < 4.00
Kb (Cavia porcellus [2]): 50.1 nM
pIC50 [3]: 6.41
pKi [4]: 6.78
pKi [5]: 7.35
pKi (Mu-type opioid receptor): 8.41
pIC50 [6]: 8.48
pIC50 [7]: 7.54
pKi [8]: 8.58
pKi [9]: 9.72
Ratio [10]: 8.79
Ki ratio [11]: kappa/mu/delta
Ki ratio [12]: kappa/mu/delta

CC[C@H](C)[C@H](NC(=O)[C@H](CCCN=C(N)N)NC(=O)[C@H](CCCN=C(N)N)NC(=O)[C@H](CC(C)C)NC(=O)[C@H](Cc1ccccc1)NC(=O)CNC(=O)CNC(=O)[C@H](Cc1ccc(O)cc1)NCC1CC1)C(=O)N[C@@H](CCCN=C(N)N)C(=O)N1CCCC1C(=O)N[C@@H](CCCCN)C(=O)O (stereo in doubt)
pIC50 (Cavia porcellus [1]): 8.67
Kb (Cavia porcellus [2]): 50.1 nM
pKi [4]: 6.25
pIC50 [6]: 9.39
pIC50 [7]: 7.57
Ratio [10]: 66.9
Ki ratio [13]: kappa/delta/mu

C=CCN(CC=C)[C@@H](Cc1ccc(O)cc1)C(=O)NCC(=O)NCC(=O)N[C@@H](Cc1ccccc1)C(=O)N[C@@H](CC(C)C)C(=O)N[C@@H](CCCN=C(N)N)C(=O)N[C@@H](CCCN=C(N)N)C(=O)N[C@H](C(=O)N[C@@H](CCCN=C(N)N)C(=O)N1CCCC1C(=O)N[C@@H](CCCCN)C(=O)O)[C@@H](C)CC (stereo in doubt)
pIC50 (Cavia porcellus [1]): < 5.52
pIC50 [3]: 5.30
pKi [4]: 6.83
pKi [5]: 6.95
pIC50 [6]: 7.67
pIC50 [7]: 7.19
pKi [8]: 7.67
Ratio [10]: 3.03
Ki ratio [14]: kappa/mu/delta
Ki ratio [15]: kappa/delta/mu

CC[C@H](C)[C@H](NC(=O)[C@H](CCCN=C(N)N)NC(=O)[C@H](CCCN=C(N)N)NC(=O)[C@H](CC(C)C)NC(=O)[C@H](Cc1ccccc1)NC(=O)CNC(=O)CNC(=O)[C@H](Cc1ccc(O)cc1)N(Cc1ccccc1)Cc1ccccc1)C(=O)N[C@@H](CCCN=C(N)N)C(=O)N1CCCC1C(=O)N[C@@H](CCCCN)C(=O)O (stereo in doubt) [listing 1 of 3 here]
Ratio [10]: 9.05

CC[C@H](C)[C@H](NC(=O)[C@H](CCCN=C(N)N)NC(=O)[C@H](CCCN=C(N)N)NC(=O)[C@H](CC(C)C)NC(=O)[C@H](Cc1ccccc1)NC(=O)CNC(=O)CNC(=O)[C@H](Cc1ccc(O)cc1)N(Cc1ccccc1)Cc1ccccc1)C(=O)N[C@@H](CCCN=C(N)N)C(=O)N1CCCC1C(=O)N[C@@H](CCCCN)C(=O)O (stereo in doubt) [listing 2 of 3 here]
pKi [4]: 5.56
pKi (Mu-type opioid receptor): 6.89
pIC50 [6]: 7.36
pIC50 [7]: 6.41
pKi [9]: 8.44

C=CCN[C@@H](Cc1ccc(O)cc1)C(=O)NCC(=O)NCC(=O)N[C@@H](Cc1ccccc1)C(=O)N[C@@H](CC(C)C)C(=O)N[C@@H](CCCN=C(N)N)C(=O)N[C@@H](CCCN=C(N)N)C(=O)N[C@H](C(=O)N[C@@H](CCCN=C(N)N)C(=O)N1CCCC1C(=O)N[C@@H](CCCCN)C(=O)O)[C@@H](C)CC (stereo in doubt)
Kb (Cavia porcellus [2]): 25.1 nM

CC[C@H](C)[C@H](NC(=O)[C@H](CCCN=C(N)N)NC(=O)[C@H](CCCN=C(N)N)NC(=O)[C@H](CC(C)C)NC(=O)[C@H](Cc1ccccc1)NC(=O)CNC(=O)CNC(=O)[C@H](Cc1ccc(O)cc1)N(Cc1ccccc1)Cc1ccccc1)C(=O)N[C@@H](CCCN=C(N)N)C(=O)N1CCCC1C(=O)N[C@@H](CCCCN)C(=O)O (stereo in doubt) [listing 3 of 3 here]
pIC50 (Cavia porcellus [1]): 6.64

CC[C@H](C)[C@H](NC(=O)[C@H](CCCN=C(N)N)NC(=O)[C@H](CCCN=C(N)N)NC(=O)[C@H](CC(C)C)NC(=O)[C@H](Cc1ccccc1)NC(=O)CNC(=O)CNC(=O)[C@@H](N)Cc1ccc(O)cc1)C(=O)N[C@@H](CCCN=C(N)N)C(=O)N1CCC[C@@H]1C(=O)N[C@@H](CCCCN)C(=O)O
Kb (Cavia porcellus [2]): 63.1 nM
